Assay results published in PubChem BioAssay.
The list shows a part of the results. Active and inactive are the calls of the source. Unless noted, no rule for the calls is given here.

tested on: not listed separately; assay: Brca1-Bard1 BiLC signal decrease – luminescence, single concentration, counter-screen for Mdm2/MdmX interaction inhibitor project, confirmation (AID 504668); settings: Brca1/Bard1 bimolecular luciferase complementation counterscreen, at 8 µM, stronger effect = higher value

Row | Compound | inhibition
1 | CC1(C)Cc2ccccc2C2=NNC(=O)C2=N1 | 29.2% (active)
2 | O=C(CCn1cnc(-c2ccccc2)c1-c1ccccc1)N/N=C/c1ccccc1O | 25.7% (active)
3 | CC(C)c1ccc(-c2nc3ccccc3s2)cc1 | 35.8% (active)
4 | CC(C)(C)C(=O)NC(=S)NNC(=O)c1ccc(-c2ccccc2)cc1 | 28.9% (active)
5 | Cc1cc(C=C2C(=O)c3ccccc3C2=O)c(C)n1-c1ccccc1 | 34.3% (active)
6 | COc1ccc(C(O)(CC(C)C)C(CN2CCOCC2)c2ccccc2)cc1 (stereo not drawn) | 30.5% (active)
7 | Cc1nnc(NC(=O)Nc2ccc(Cl)c(Cl)c2)s1 | 33.4% (active)
8 | O=C1/C(=C\c2cccc(O)c2O)SC(=S)N1Cc1ccccc1 | 34.2% (active)
9 | CCN(CC)c1ccc2nc3ccc(N)cc3[n+](-c3ccccc3)c2c1 | 23.6% (active)
10 | c1ccc(-c2noc(-c3ccc4ccccc4c3)n2)nc1 | 27% (active)
11 | O=C(N/N=C\c1c(O)ccc2ccccc12)c1ccc(Cn2cccn2)o1 | 24.8% (active)
12 | O=C(/C=C/Nc1ccccc1Br)c1ccccn1 | 24% (active)
13 | CNC[C@H](CC1CCCCC1)NC[C@H](NCCC1CCCC1)[C@H](C)O | 30.2% (active)
14 | CCCC(=O)NC(c1ccc(N(C)C)cc1)c1ccc2cccnc2c1O (stereo not drawn) | 29.9% (active)
15 | C=C(C)Cn1c(SCC(=O)N/N=C/c2c(O)ccc3ccccc23)nc2ccccc2c1=O | 31.4% (active)
16 | O=C(N/N=C\c1c(O)ccc2ccccc12)c1cncc(Br)c1 | 26.8% (active)
17 | COc1cc(/C=C/C(=O)N2CCC=CC2=O)cc(OC)c1OC | 26.8% (active)
18 | CC(=O)NC(=S)Nc1ccc(NC(=S)NC(=O)/C=C/c2ccco2)cc1 | 35% (active)
19 | COc1ccc(C(NC(C)=O)c2ccc3cccnc3c2O)c(OC)c1 (stereo not drawn) | 31.2% (active)
20 | COc1cc(/C=C/c2ccc3cccc(O)c3n2)c(Br)cc1O | 29.2% (active)
21 | COC(=O)Cc1[nH]n(-c2nc3ccccc3s2)c(=O)c1C(C)=Nc1ccc(C)cc1 | 32.2% (active)
22 | Cc1cc(C)c2nc(NNC(=O)c3ccc(S(=O)(=O)N4CC(C)CC(C)C4)cc3)sc2c1 (stereo not drawn) | 23.2% (active)
23 | Cc1cc(C(=O)COC(=O)C2=COCCO2)c(C)n1-c1ccccc1 | 31.6% (active)

tested on: not listed separately; assay: NF-kB reporter suppression in CF airway cells – cell-based, GFP fluorescence, single concentration, confirmation (AID 602472; in the data active = inhibition above about 40%;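 also: stimulus PAF is a Pseudomonas aeruginosa filtrate and not platelet activating factor; plate controls were DMSO wells with stimulus for no effect and unstimulated DMSO wells for full effect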); settings: KKLEB CF airway cells, PAF-induced NF-kB-GFP fluorescence, overnight; at 5 µM; stronger effect = higher value
In short: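 Assay system: KKLEB immortalized cystic fibrosis airway epithelial cells with NFkB-GFP reporter. Buffer or medium: medium with 2% FBS for cells, serum-free medium for stimulus. Dosing: 5 µM single dose. Times: 2 h compound pretreatment at 37 °C, overnight PAF exposure. Measured by: GFP fluorescence of NFkB reporter.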

Row | Compound | inhibition
24 | Brc1ccc2ncnc(NCc3cccnc3)c2c1 | 69.2% (active)
25 | Cc1ccc2occ(/C=N/NC(=O)c3ccccc3C)c(=O)c2c1 | 94.8% (active)
26 | COc1ccc(-c2cn[nH]c2-c2ccc(OC)cc2)cc1 | 69.3% (active)
27 | Cc1nnc(NC(=O)Nc2ccc(Cl)c(Cl)c2)s1 | 68% (active)

target: PEG-3 (UniProt Q6IN02); assay: inhibition of PEG-3 promoter-driven reporter – cell-based, HeLa, luciferase, CREF/GAPDH counter-screen panel, dose response (AID 624167); settings: CREF/GAPDH counter-screens; HeLa PEG-Prom luciferase reporter, overnight, run 1, dose range 1, at 100 µM (top of the series) unless noted
Sequence (Q6IN02 whole entry, looked up): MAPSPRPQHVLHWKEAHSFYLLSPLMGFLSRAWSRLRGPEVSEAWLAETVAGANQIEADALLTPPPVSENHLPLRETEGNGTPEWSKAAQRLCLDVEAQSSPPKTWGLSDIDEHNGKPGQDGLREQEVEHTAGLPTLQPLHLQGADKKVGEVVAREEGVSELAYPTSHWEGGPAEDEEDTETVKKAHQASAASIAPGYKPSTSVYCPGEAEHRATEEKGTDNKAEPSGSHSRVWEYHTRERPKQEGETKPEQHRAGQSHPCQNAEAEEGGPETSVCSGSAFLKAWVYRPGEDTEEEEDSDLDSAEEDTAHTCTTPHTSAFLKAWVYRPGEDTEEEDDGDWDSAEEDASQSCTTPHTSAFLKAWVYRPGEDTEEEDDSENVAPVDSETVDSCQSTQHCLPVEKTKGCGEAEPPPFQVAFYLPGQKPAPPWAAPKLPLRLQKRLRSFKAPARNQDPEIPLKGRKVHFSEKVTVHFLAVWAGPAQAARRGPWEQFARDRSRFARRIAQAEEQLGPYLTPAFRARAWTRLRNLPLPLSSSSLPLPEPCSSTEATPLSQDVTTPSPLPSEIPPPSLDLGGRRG

Row | Compound | inhibition [%]
28 | CCN1CCN(C(c2ccc(C(F)(F)F)cc2)c2ccc3cccnc3c2O)CC1 (stereo not drawn) | 101
29 | CC(C)(c1ccccc1)c1ccc(OCC(O)CNC2CCN(Cc3ccccc3)CC2)cc1 (stereo not drawn) | 102
30 | Nc1nonc1-n1nnc(C(=O)N/N=C/c2cc(Br)ccc2O)c1CNc1ccccc1 | 89.3
31 | CCOc1ccc(C(=O)O/N=C(\N)c2ccccn2)cc1 | 98
32 | COc1cccc2sc(N(CCCN(C)C)C(=O)C(c3ccccc3)c3ccccc3)nc12 | 102
33 | O=C(O)c1cccc(COc2ccc3c(c2)CCC3)c1 | 98.5
34 | C=CCc1cccc(/C=N/NC(=O)C(C)Nc2cccc(C)c2)c1O (stereo not drawn) | 60.8
35 | O=C1c2ccccc2S(=O)(=O)N1Cc1nc2ccccc2s1 | 101
36 | C/C(=N\NC(=O)c1c(C)nc2ccccn12)c1ccc(O)cc1O | 66.9
37 | Cc1ccc2oc(/N=C(\N)NC(=O)C(C)(C)C)nc2c1 | 98
38 | O=C(/C=C/c1ccccc1)NC(NC(=S)Nc1cccc(Cl)c1)C(Cl)(Cl)Cl (stereo not drawn) | 98.2
39 | CCN1C(=O)C(=Cc2cccc(OC)c2Oc2ccc([N+](=O)[O-])cc2[N+](=O)[O-])SC1=S | 21.1
40 | CCC(=O)NC(c1ccc(C)cc1)c1ccc2cccnc2c1O (stereo not drawn) | -12.7
41 | O=C(CCn1cnc(-c2ccccc2)c1-c1ccccc1)N/N=C/c1ccccc1O | 100
42 | CC(C)c1ccc(-c2nc3ccccc3s2)cc1 | 99.1
43 | Cc1cc(C=C2C(=O)c3ccccc3C2=O)c(C)n1-c1ccccc1 | 62.9

Row | Compound | inhibition [%]
44 | COc1ccc(C(O)(CC(C)C)C(CN2CCOCC2)c2ccccc2)cc1 (stereo not drawn) | 100
45 | O=C1/C(=C\c2cccc(O)c2O)SC(=S)N1Cc1ccccc1 | 99.6
46 | CCN(CC)c1ccc2nc3ccc(N)cc3[n+](-c3ccccc3)c2c1 | 101
47 | O=C(N/N=C\c1c(O)ccc2ccccc12)c1ccc(Cn2cccn2)o1 | 84.9
48 | O=C(/C=C/Nc1ccccc1Br)c1ccccn1 | 96.6
49 | CNC[C@H](CC1CCCCC1)NC[C@H](NCCC1CCCC1)[C@H](C)O | 102
50 | CCCC(=O)NC(c1ccc(N(C)C)cc1)c1ccc2cccnc2c1O (stereo not drawn) | 24.4
51 | C=C(C)Cn1c(SCC(=O)N/N=C/c2c(O)ccc3ccccc23)nc2ccccc2c1=O | 54.6
52 | O=C(N/N=C\c1c(O)ccc2ccccc12)c1cncc(Br)c1 | 82.3
53 | COc1cc(/C=C/C(=O)N2CCC=CC2=O)cc(OC)c1OC | 99.1
54 | COc1ccc(C(NC(C)=O)c2ccc3cccnc3c2O)c(OC)c1 (stereo not drawn) | 64.7
55 | COc1cc(/C=C/c2ccc3cccc(O)c3n2)c(Br)cc1O | 99.5
56 | COC(=O)Cc1[nH]n(-c2nc3ccccc3s2)c(=O)c1C(C)=Nc1ccc(C)cc1 | 80.3
57 | Cc1cc(C)c2nc(NNC(=O)c3ccc(S(=O)(=O)N4CC(C)CC(C)C4)cc3)sc2c1 (stereo not drawn) | 99.5
58 | Cc1cc(C(=O)COC(=O)C2=COCCO2)c(C)n1-c1ccccc1 | 101
